This is an account of results in PubChem BioAssay.

Structures are written as SMILES. Activity calls are given as the source filed them.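 How the source made its calls, unless noted: active means Her2 level under about 52% in both replicate screens, with viability over 70% of control (limit read from the data); inconclusive means Her2 under the limit in one screen only, or viability under 70%; inactive means Her2 level above the set limit.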

Test [1] is described as follows: Her2 expression decrease, cell viability multiplex – SKBR3 breast tumor cells, AlphaScreen, ATP viability, primary screen (AID 461).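 On Her2 level: lower value means less Her2 protein in the cells.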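 On viability: percent of carrier control wells set as 100% viability.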 Particulars: SKBR3 Her2 protein level, 18-24 h, measured here: SKBR3 viability, ATP luminescence, at 10 µM.
In test [2] the target is Receptor tyrosine-protein kinase erbB-2 (Homo sapiens) (UniProt P04626). Described as above. Particulars: 18-24 h, at 10 µM, stronger effect = lower value.
Sequence of Receptor tyrosine-protein kinase erbB-2 (Homo sapiens) (P04626 whole entry, looked up): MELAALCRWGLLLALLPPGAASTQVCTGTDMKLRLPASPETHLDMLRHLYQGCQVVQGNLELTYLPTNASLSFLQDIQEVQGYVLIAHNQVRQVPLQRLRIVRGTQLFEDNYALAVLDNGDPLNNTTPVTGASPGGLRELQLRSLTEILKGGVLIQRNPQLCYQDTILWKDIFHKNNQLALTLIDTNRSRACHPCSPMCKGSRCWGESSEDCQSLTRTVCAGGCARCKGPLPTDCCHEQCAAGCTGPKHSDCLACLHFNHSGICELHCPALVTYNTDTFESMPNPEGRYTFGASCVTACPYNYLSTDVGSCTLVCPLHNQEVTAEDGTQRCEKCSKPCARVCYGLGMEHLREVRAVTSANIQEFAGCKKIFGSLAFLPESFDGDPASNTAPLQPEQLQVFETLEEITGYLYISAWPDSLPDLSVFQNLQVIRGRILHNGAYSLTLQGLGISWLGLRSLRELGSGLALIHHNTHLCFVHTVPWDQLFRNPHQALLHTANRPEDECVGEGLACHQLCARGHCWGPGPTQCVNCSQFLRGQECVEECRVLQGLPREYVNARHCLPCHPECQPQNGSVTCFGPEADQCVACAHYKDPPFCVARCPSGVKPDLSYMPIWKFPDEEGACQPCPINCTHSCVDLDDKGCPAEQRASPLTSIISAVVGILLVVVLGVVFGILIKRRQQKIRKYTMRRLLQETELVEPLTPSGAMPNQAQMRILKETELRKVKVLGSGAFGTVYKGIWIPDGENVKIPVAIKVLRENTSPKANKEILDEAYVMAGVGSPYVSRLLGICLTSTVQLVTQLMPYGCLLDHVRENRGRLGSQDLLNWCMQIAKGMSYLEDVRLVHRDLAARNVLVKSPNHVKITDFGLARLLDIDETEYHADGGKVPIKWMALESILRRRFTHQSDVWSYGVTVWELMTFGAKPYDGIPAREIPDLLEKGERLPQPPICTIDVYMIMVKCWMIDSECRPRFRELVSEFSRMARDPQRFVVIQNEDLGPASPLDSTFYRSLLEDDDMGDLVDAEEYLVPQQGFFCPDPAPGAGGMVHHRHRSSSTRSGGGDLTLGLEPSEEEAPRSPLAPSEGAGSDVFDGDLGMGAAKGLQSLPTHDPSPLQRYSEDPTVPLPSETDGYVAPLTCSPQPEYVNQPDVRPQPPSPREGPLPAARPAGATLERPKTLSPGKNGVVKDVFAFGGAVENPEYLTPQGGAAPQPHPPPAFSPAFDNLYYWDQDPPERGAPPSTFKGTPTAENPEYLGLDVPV
Test [3] is described as follows: reduced viability of SK-BR-3 breast cancer cells – cell-based, 24 h, human, pilot screen (AID 572;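 active means viability at or below 10% of carrier control in both of two separate runs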;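 further: compound exposure lasted between 18 and 24 h rather than exactly 24 h; 100% = carrier-treated control wells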). Particulars: SK-BR-3 viability, CellTiter-Glo luminescence, at 10 µM, stronger effect = lower value.
A short description of test [4]: HUVEC growth inhibition – cell-based, human, primary screen (AID 575;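 active means viability at or below 30% in both replicate assays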;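 further: 100% = median of untreated cell wells with 0.1% DMSO on each plate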). Particulars: HUVEC proliferation, CellTiter-Glo luminescence, 72 h; at 10 µM; stronger effect = lower value. In a few lines: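 system = HUVEC primary cells | amount = 1250 cells/well | buffer or medium = supplemented EBM, 2% fetal bovine serum | dosing = single-point 10 µM, DMSO 0.1% final | times = 72 h compound incubation | detection = CTG luminescence | read-out = % viability relative to median vehicle-well signal on each plate | control set = vehicle and MePR control wells | format = collagen-coated 384-well format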

The nature of test [5]: H69AR cell proliferation blockers – human, duplicate replicates, primary screen (AID 580;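 active means viability at or under a set limit in both replicates, limit being median viability minus 3 SD, cut at about 48% in these data, passing the limit was not always enough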;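 further: 100% = mean luminescence of untreated wells and 0% = no signal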). Particulars: H69AR lung tumor cells viability, ATP luminescence, 72 h; at 10 µM; stronger effect = lower value.
A short description of test [6]: MRP1 drug-resistance reversers in H69AR cells – cell-based, doxorubicin co-treatment, pilot screen (AID 601;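 active means viability loss from added drug above about 55%, and viability with drug at most 40%, in both replicates, limit read from the data, passing the limit was not always enough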). Particulars: CellTiter-Glo, 72 h, at 10 µM; for differential viability (reversal): stronger effect = higher value.
Test [7] can be described thus: yeast transport mutant growth inhibition pilot in 384-well plates, post-Golgi transport modulator project (AID 636; in the data active means inhibition above about 31%). Particulars: absorbance 615 nm, about 18 h, stronger effect = higher value.
Test [8] is described as follows: growth suppression of yeast trafficking mutant, preliminary HTS, modulators of trafficking downstream of Golgi apparatus project, 1536-format plate, OD 615 nm (AID 637; in the data active means inhibition above about 30%). Particulars: yeast transport mutant growth, absorbance 615 nm, 18 h; stronger effect = higher value.
[9] abbreviates: H69AR cells + 2 uM doxorubicin, measured here: viability with 2 uM doxorubicin, stronger effect = lower value.
Where [10] appears, read: H69AR cells, compound alone cytotoxicity.

For the compound `Cc1ccc(C)c(-n2c(Cc3cc(=O)[nH]c(=O)[nH]3)nnc2SCC(=O)NCc2ccco2)c1`, the viability in test [1] is 131%; in test [3] it was 131% (inactive); in test [4] it was 100% (inactive); in test [5] it was 102% (inactive); in test [6] (setting [9]) it was 89%; in test [6] (setting [10]), 102%. Moreover, in test [2], the Her2 level is 142% (inactive). Moreover, the differential viability (reversal) in test [6] (H69AR cells + 2 uM doxorubicin) was 13.3% (inactive). The inhibition in test [7] is -6% (inactive); in test [8] it was -5% (inactive).

For `NC(=O)C1(N2CCCCC2)CCN(CC(=O)Nc2cc(Cl)ccc2Cl)CC1`, the viability in test [1] was 105%; in test [3], 105% (inactive); in test [4], 81.6% (inactive); in test [5], 91.8% (inactive); in test [6] (setting [9]), 103%; in test [6] (setting [10]), 91.8%. The Her2 level in test [2] is 91.5% (inactive). For the same compound, the differential viability (reversal) in test [6] (H69AR cells + 2 uM doxorubicin) was -11.5% (inactive). For the same compound, the inhibition in test [7] was -1.6% (inactive); in test [8] it was 2.79% (inactive).

`CCC(=O)N/C(N)=N/c1nc(C)c2cc(OC)ccc2n1`: the viability in test [1] was 131%; in test [3] it was 131% (inactive); in test [4], 59.5% (inactive); in test [5], 80.7% (inactive); in test [6] (setting [9]) it was 89.3%; in test [6] (setting [10]) it was 80.7%. The Her2 level in test [2] is 67.5% (inactive). In test [6] (H69AR cells + 2 uM doxorubicin), the differential viability (reversal) is -8.64% (inactive). In addition, the results for the inhibition in test [7] and in test [8] were -0.13% (inactive) and -5.74% (inactive), respectively.

As to `CC(=O)Nc1ccc(S(=O)(=O)n2cnc(C)c2)cc1`, the viability in test [1] was 91%; in test [3], 91% (inactive); in test [4], 102% (inactive); in test [5], 104% (inactive); in test [6] (setting [9]), 99.6%; in test [6] (setting [10]) it was 104%. Also, the Her2 level in test [2] is 93.5% (inactive). The differential viability (reversal) in test [6] (H69AR cells + 2 uM doxorubicin) was 3.98% (inactive). In addition, the inhibition is -0.53% (inactive) in test [7] and -5% (inactive) in test [8].

`CCC(C)(C)n1nnnc1C(c1ccc(OC)c(OC)c1)N1CCN(c2ccccc2)CC1` (stereo not given): the viability in test [1] is 85%; in test [3], 85% (inactive); in test [4], 90.2% (inactive); in test [5], 88.8% (inactive); in test [6] (setting [9]), 78.9%; in test [6] (setting [10]) it was 88.8%. Besides, the Her2 level in test [2] is 86% (inactive). In addition, in test [6] (H69AR cells + 2 uM doxorubicin), the differential viability (reversal) was 9.98% (inactive). The inhibition is -7.67% (inactive) in test [7] and -0.16% (inactive) in test [8].

In the case of `CC(C)=CCSc1nnc(CCNC(=O)OC(C)(C)C)o1`, the viability in test [1] is 96%; in test [3], 96% (inactive); in test [4], 87.2% (inactive); in test [5], 96.6% (inactive); in test [6] (setting [9]), 79.3%; in test [6] (setting [10]), 96.6%. In test [2], the Her2 level was 85.5% (inactive). Besides, in test [6] (H69AR cells + 2 uM doxorubicin), the differential viability (reversal) was 17.2% (inactive). In addition, the figures for the inhibition in test [7] and in test [8] were -4.8% (inactive) and 16.6% (inactive), respectively.

In the case of `COc1cccc(OCCSc2nnc3sc4ccccc4n23)c1`, the viability in test [1] was 86%; in test [3] it was 86% (inactive); in test [4], 106% (inactive); in test [5], 85.3% (inactive); in test [6] (setting [9]) it was 91.8%; in test [6] (setting [10]) it was 85.3%. The Her2 level in test [2] was 98% (inactive). Also, in test [6] (H69AR cells + 2 uM doxorubicin), the differential viability (reversal) was -6.48% (inactive). The inhibition in test [7] was 2.73% (inactive); in test [8], 0.66% (inactive).

In the case of `O=C(CSc1nnnn1C1CCCC1)NCc1ccc2c(c1)OCO2`, the viability in test [1] was 86%; in test [3] it was 86% (inactive); in test [4], 93.7% (inactive); in test [5], 102% (inactive); in test [6] (setting [9]), 98.6%; in test [6] (setting [10]) it was 102%. The Her2 level in test [2] was 89% (inactive). In addition, the differential viability (reversal) in test [6] (H69AR cells + 2 uM doxorubicin) is 3.33% (inactive). In addition, the figures for the inhibition in test [7] and in test [8] were -6.22% (inactive) and 2.46% (inactive), respectively.

As to `COC(=O)c1[nH]c(C)c(/C(O)=C2\C(=O)C(=O)N(CCN(C)C)C2c2ccccc2OC)c1C` (stereo not given), the viability was 88% in test [1]; 88% (inactive) in test [3]; 79% (inactive) in test [4]; 84.3% (inactive) in test [5]; 82.9% in test [6] (setting [9]); 84.3% in test [6] (setting [10]). For the same compound, the Her2 level in test [2] was 114% (inactive). Besides, in test [6] (H69AR cells + 2 uM doxorubicin), the differential viability (reversal) is 1.34% (inactive). The inhibition is -6.89% (inactive) in test [7] and -1.5% (inactive) in test [8].

As for `COc1ccc(-n2c(=O)cc(N3CCN(Cc4ccccc4)CC3)[nH]c2=O)cc1`, the viability is 87% in test [1]; 87% (inactive) in test [3]; 94% (inactive) in test [4]; 92.7% (inactive) in test [5]; 110% in test [6] (setting [9]); 92.7% in test [6] (setting [10]). In test [2], the Her2 level is 105% (inactive). In test [6] (H69AR cells + 2 uM doxorubicin), the differential viability (reversal) is -17.5% (inactive). The inhibition was 0.26% (inactive) in test [7] and -4% (inactive) in test [8].

Turning to `O=C(Nc1ccc2c(c1)OCO2)c1ccc(Br)c(S(=O)(=O)N2CCCC2)c1`, the viability was 98.5% in test [1]; 98.5% (inactive) in test [3]; 58% (inactive) in test [4]; 94% (inactive) in test [5]; 92.2% in test [6] (setting [9]); 94% in test [6] (setting [10]). For the same compound, the Her2 level in test [2] is 80.5% (inactive). The differential viability (reversal) in test [6] (H69AR cells + 2 uM doxorubicin) was 1.82% (inactive). Moreover, the results for the inhibition in test [7] and in test [8] were -1.32% (inactive) and -0.16% (inactive), respectively.

For the compound `Cc1ccc(OCC(=O)N2CCN(C(=O)CCC3CCCC3)CC2)cc1`, the viability in test [1] was 104%; in test [3], 104% (inactive); in test [4] it was 94.6% (inactive); in test [5] it was 86.6% (inactive); in test [6] (setting [9]), 100%; in test [6] (setting [10]), 86.6%. Also, in test [2], the Her2 level was 93.5% (inactive). Moreover, in test [6] (H69AR cells + 2 uM doxorubicin), the differential viability (reversal) is -13.4% (inactive). Moreover, the inhibition in test [7] is -6.89% (inactive); in test [8] it was -2.33% (inactive).

On to `CC(=O)c1ccc2c3c(cccc13)C(=O)N(c1c(C)nn(C)c1C)C2=O`, for which the viability in test [1] is 99%; in test [3] it was 99% (inactive); in test [4] it was 112% (inactive); in test [5] it was 104% (inactive); in test [6] (setting [9]), 104%; in test [6] (setting [10]), 104%. In addition, the Her2 level in test [2] was 108% (inactive). Moreover, the differential viability (reversal) in test [6] (H69AR cells + 2 uM doxorubicin) is 0.09% (inactive). For the same compound, the inhibition was 1.07% (inactive) in test [7] and 1.31% (inactive) in test [8].

For `CC1c2nc3ccccc3n2C(CC(=O)NCc2ccccn2)C(=O)N1Cc1ccccc1` (stereo not given), the viability was 110% in test [1]; 110% (inactive) in test [3]; 96.3% (inactive) in test [4]; 92.8% (inactive) in test [5]; 85.5% in test [6] (setting [9]); 92.8% in test [6] (setting [10]). The Her2 level in test [2] was 72% (inactive). In test [6] (H69AR cells + 2 uM doxorubicin), the differential viability (reversal) is 7.24% (inactive). For the same compound, the inhibition in test [7] was -1.58% (inactive); in test [8] it was 1.59% (inactive).
